The values below come from the M2OR odorant receptor database.

In one assay the target is T1, Or1m1 (Mus musculus) (UniProt Q8VFM9).
T1 sequence (whole entry): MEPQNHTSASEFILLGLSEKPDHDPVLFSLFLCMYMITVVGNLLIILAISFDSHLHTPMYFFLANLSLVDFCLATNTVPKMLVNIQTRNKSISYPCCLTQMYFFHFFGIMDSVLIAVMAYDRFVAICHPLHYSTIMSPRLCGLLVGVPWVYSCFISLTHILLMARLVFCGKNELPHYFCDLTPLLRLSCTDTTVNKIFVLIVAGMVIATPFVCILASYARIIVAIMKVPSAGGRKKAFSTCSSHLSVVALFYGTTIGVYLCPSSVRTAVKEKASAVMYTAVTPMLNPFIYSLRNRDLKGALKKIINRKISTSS
Conditions: stereoisomer not certain. In short, it runs like this: (§1)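 Assay methods differ from source to source, frequently being transient luciferase assays in mammalian cell lines. For each receptor–molecule pair, the label responsive (active) applies when the original authors judged the measured signal statistically different from baseline, and non-responsive (inactive) applies otherwise.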
Regarding `COc1cnccn1`, the “odorant receptor agonist call” value was “inactive”.

In the case of `CCC(C)c1nccnc1OC` (configuration not stated), the “odorant receptor agonist call” value is “inactive”.

As for `CCc1nccnc1CC`, the “odorant receptor agonist call” value is “inactive”.

On to `COc1nccnc1C(C)C`, for which the “odorant receptor agonist call” value was “inactive”.

`CCc1ncc(C)nc1CC`: the “odorant receptor agonist call” value is “inactive”.

A further assay has as its target T2, Or2c1 (Mus musculus) (UniProt P23275).
T2 sequence (whole entry): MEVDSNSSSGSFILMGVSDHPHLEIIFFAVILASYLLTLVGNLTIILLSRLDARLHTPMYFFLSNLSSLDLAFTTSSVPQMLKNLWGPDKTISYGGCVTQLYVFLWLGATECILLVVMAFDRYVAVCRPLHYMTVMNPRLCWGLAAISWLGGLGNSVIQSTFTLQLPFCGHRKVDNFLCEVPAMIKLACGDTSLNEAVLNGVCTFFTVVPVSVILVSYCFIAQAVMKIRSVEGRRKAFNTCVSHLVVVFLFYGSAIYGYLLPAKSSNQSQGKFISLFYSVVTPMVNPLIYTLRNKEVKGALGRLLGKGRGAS
As to conditions: stereoisomer not certain. In short, it runs like this: as §1
For `CCCCCCC(=O)[O-].[H+]`, the “odorant receptor agonist call” value was “inactive”.

Regarding `CCCCCO`, the “odorant receptor agonist call” value is “inactive”.

Regarding `O=c1ccc2ccccc2o1`, the “odorant receptor agonist call” value was “inactive”.

On to `CCCCOC(=O)C(C)OC(=O)CCC` (configuration not stated), for which the “odorant receptor agonist call” value is “inactive”.

Turning to `CCC(C(=O)O)c1ccccc1` (configuration not stated), the “odorant receptor agonist call” value was “inactive”.

A further assay has as its target T3, Or5an6 (Mus musculus) (UniProt Q8VFV4).
T3 sequence (whole entry): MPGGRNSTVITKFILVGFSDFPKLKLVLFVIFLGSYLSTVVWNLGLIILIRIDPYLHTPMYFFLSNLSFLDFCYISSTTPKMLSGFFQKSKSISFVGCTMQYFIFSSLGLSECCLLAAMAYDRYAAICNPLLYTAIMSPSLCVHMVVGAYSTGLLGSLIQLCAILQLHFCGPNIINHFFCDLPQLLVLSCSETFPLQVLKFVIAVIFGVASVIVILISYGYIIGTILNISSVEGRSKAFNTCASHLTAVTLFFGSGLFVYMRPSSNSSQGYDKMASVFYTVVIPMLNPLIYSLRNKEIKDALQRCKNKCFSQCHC
Conditions: stereoisomer not certain. In outline:
as §1
As for `CCCCCCCC(=O)CCCCCCC`, the “odorant receptor agonist call” value was “active”.

In the case of `CC1CC=CCCCCCCCCC(=O)C1` (configuration not stated), the “odorant receptor agonist call” value is “active”.

As to `CCC(=O)OCC(C)(C)OC(C)C1CCCC(C)(C)C1` (configuration not stated), the “odorant receptor agonist call” value was “active”.

As for `CC1CCCCCCCCCCCC(=O)C1` (configuration not stated), the “odorant receptor agonist call” value is “active”.

With `O=C1CCCCCCCCC1`, the “odorant receptor agonist call” value was “active”.

For `O=C1CCCCCCC=CCCCCCCC1`, the “odorant receptor agonist call” value is “active”.

On to `O=C1CCCCCCCCCCCCCC1`, for which the “odorant receptor agonist call” value was “active”.

For `CCCCCCCCCCCCCC(C)=O`, the “odorant receptor agonist call” value was “active”.

Turning to `O=C1CCCCCCCCCC1`, the “odorant receptor agonist call” value is “inactive”.

Take `CC1C(C)(C)C2=C(C(=O)CCC2)C1(C)C` (configuration not stated): the “odorant receptor agonist call” value is “inactive”.

With `O=C1CCCC=CCCCCCCCCCC1`, the “odorant receptor agonist call” value was “active”.

As to `O=C1C=CCCCCCCCCCCCCO1`, the “odorant receptor agonist call” value is “active”.

Consider `O=C1CCCCCC=CCCCCCCCCO1`, for which the “odorant receptor agonist call” value was “active”.

In another assay the target is T4, Or5ar1 (Mus musculus) (UniProt Q8VGS3).
T4 sequence (whole entry): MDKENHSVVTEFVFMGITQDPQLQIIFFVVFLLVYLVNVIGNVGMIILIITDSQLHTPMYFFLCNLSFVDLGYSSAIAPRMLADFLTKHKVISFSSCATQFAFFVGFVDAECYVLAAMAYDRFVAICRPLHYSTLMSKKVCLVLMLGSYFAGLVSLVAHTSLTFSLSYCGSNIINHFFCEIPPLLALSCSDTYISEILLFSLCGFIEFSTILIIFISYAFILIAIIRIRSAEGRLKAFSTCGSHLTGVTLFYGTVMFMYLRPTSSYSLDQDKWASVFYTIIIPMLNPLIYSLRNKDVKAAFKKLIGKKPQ
Conditions: stereoisomer not certain. In outline:
as §1
As to `CCCCCCC(=O)[O-].[H+]`, the “odorant receptor agonist call” value was “inactive”.

Regarding `CCCCCO`, the “odorant receptor agonist call” value is “inactive”.

As for `O=c1ccc2ccccc2o1`, the “odorant receptor agonist call” value was “inactive”.

Regarding `COc1cnccn1`, the “odorant receptor agonist call” value is “inactive”.

Regarding `CCCCOC(=O)C(C)OC(=O)CCC` (configuration not stated), the “odorant receptor agonist call” value is “inactive”.

Take `CCC(C)c1nccnc1OC` (configuration not stated): the “odorant receptor agonist call” value is “inactive”.

For the compound `CCc1nccnc1CC`, the “odorant receptor agonist call” value was “inactive”.

Regarding `CCC(C(=O)O)c1ccccc1` (configuration not stated), the “odorant receptor agonist call” value is “inactive”.

In the case of `COc1nccnc1C(C)C`, the “odorant receptor agonist call” value is “inactive”.

Regarding `CCc1ncc(C)nc1CC`, the “odorant receptor agonist call” value is “inactive”.

Another assay has as its target T5, Or5k16 (Mus musculus) (UniProt Q7TS48).
T5 sequence (whole entry): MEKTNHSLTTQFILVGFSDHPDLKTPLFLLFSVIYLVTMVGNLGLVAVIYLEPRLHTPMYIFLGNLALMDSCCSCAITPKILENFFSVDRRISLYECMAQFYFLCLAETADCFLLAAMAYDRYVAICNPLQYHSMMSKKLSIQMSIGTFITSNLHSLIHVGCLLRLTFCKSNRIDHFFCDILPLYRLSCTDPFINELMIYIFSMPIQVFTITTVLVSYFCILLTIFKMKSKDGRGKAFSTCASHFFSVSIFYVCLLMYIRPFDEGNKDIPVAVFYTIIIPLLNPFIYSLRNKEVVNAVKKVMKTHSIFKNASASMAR
Conditions: stereoisomer not certain. In short, it runs like this:
as §1
Regarding `Cc1cnccn1`, the “odorant receptor agonist call” value was “inactive”.

For `CC1CCc2nccnc21` (configuration not stated), the “odorant receptor agonist call” value was “inactive”.

Take `Cc1cnc(C)cn1`: the “odorant receptor agonist call” value was “inactive”.

Regarding `COc1cnccn1`, the “odorant receptor agonist call” value is “inactive”.

Turning to `CCC(C)c1nccnc1OC` (configuration not stated), the “odorant receptor agonist call” value is “inactive”.

Take `COC1=C(C)OC(C)C1=O` (configuration not stated): the “odorant receptor agonist call” value is “inactive”.

With `CCc1nccnc1C(C)=O`, the “odorant receptor agonist call” value was “inactive”.

Consider `CCc1nccnc1OC`, for which the “odorant receptor agonist call” value was “inactive”.

With `Cc1cncc(C)n1`, the “odorant receptor agonist call” value is “inactive”.

Take `Cc1nccnc1C`: the “odorant receptor agonist call” value is “inactive”.

For `CCc1nccnc1C`, the “odorant receptor agonist call” value was “inactive”.

Regarding `CCc1nccnc1CC`, the “odorant receptor agonist call” value was “inactive”.

As to `C=Cc1cnccn1`, the “odorant receptor agonist call” value was “inactive”.

With `CC(=O)c1cnccn1`, the “odorant receptor agonist call” value was “inactive”.

`COc1nccnc1CC(C)C`: the “odorant receptor agonist call” value was “inactive”.

For `COc1nccnc1C(C)C`, the “odorant receptor agonist call” value was “inactive”.

On to `CCc1cnc(C)c(C)n1`, for which the “odorant receptor agonist call” value is “active”.

With `CC(=O)c1nccnc1C`, the “odorant receptor agonist call” value is “inactive”.

`CCc1ncc(C)nc1CC`: the “odorant receptor agonist call” value was “inactive”.
